# In ChEMBL document CHEMBL2311407, “Design and synthesis of diazatricyclodecane agonists of the G-protein-coupled receptor 119” (J Med Chem, 2013):
# What was measured:
# [1] = Oral bioavailability in Sprague-Dawley rat at 30 mg/kg administered as spray dried dispersion; assay type: ADME, organism-based; details: in vivo
# Summary of the method: (§1)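 Rats were dosed po at 0.6 mL/kg with a 25% amorphous spray dried dispersion (with HPMCAS-HF) in 20 mM Tris buffer with 0.5% methylcellulose + 0.5% HPMCAS-HF, pH 7.4. Plasma concentrations are total drug. Data are mean ± SD of three animals. F is based on 1 mg/kg rat iv data.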
# [2] = Volume of distribution at steady state in Beagle dog at 1 mg/kg, iv; assay type: ADME, organism-based, Canis lupus familiaris; design: dose 1 mg/kg, route intravenous; details: in vivo, read-out: Vdss
# Summary of the method: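 Male beagle dogs received 1 mg/kg iv at 2 mL/kg in 5% DMA/75% PEG200/20% (30% SBE-CD). Plasma concentrations are reported as total drug. Parameters are means from two animals.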
# [3] = Cmax in Beagle dog at 30 mg/kg, po administered as spray dried dispersion; assay type: ADME, organism-based, Canis lupus familiaris; design: dose 30 mg/kg, route oral; details: in vivo
# Summary of the method: (§2)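 Oral gavage in male beagle dogs at 10, 30 or 100 mg/kg, 5 mL/kg, as 25% spray dried dispersion in 20 mM Tris buffer in 0.5% methylcellulose and 0.5% HPMCAS-HF, pH 7.4. Plasma concentrations are total drug. Values are the mean of two animals. F is based on 1 mg/kg iv dog data.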
# [4] = Tmax in Sprague-Dawley rat at 30 mg/kg, po administered as spray dried dispersion; assay type: ADME, organism-based; design: dose 30 mg/kg, route oral; details: in vivo
# [5] = Clearance in Sprague-Dawley rat at 1 mg/kg, iv; assay type: ADME, organism-based; design: dose 1 mg/kg, route intravenous; details: in vivo
# Summary of the method: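 Rats received 1 mg/kg iv in 10% N-methylpyrrolidone and 90% of a 30% SBE-CD solution. Plasma concentrations are total drug. Data are mean ± SD of three animals.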
# [6] = Cmax in Sprague-Dawley rat at 30 mg/kg, po dosing of milled material in 0.5% methylcellulose; assay type: ADME, organism-based; design: dose 30 mg/kg, route oral; details: in vivo
# Summary of the method: (§3)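 Rat po dosing of milled material (2−25 μm premilling, about 190 nm postmilling) suspended in 0.5% methylcellulose. Plasma concentrations are total drug. Data are mean ± SD of three animals. F is calculated from 1 mg/kg rat iv data.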
# [7] = Tmax in Beagle dog at 30 mg/kg, po administered as spray dried dispersion; assay type: ADME, organism-based, Canis lupus familiaris; design: dose 30 mg/kg, route oral; details: in vivo; summary of the method: as §2
# [8] = Clearance in Beagle dog at 1 mg/kg, iv; assay type: ADME, organism-based, Canis lupus familiaris; design: dose 1 mg/kg, route intravenous; details: in vivo
# Summary of the method: (§4)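 Male beagle dogs received 1 mg/kg iv at 2 mL/kg in 5% dimethylacetamide/75% PEG200/20% (30% SBE-CD). Plasma concentrations are total drug. Values are the mean of two animals.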
# [9] = AUC in Sprague-Dawley rat at 3 mg/kg, po dosing in 0.5% methylcellulose; assay type: ADME, organism-based; design: dose 3 mg/kg, route oral; details: in vivo
# Summary of the method: (§5)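 Rats were dosed orally at 3 mg/kg in 0.5% methylcellulose. Plasma concentrations are total drug. Data are mean ± SD of three animals. F is based on 1 mg/kg rat iv PK.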
# [10] = AUC in Sprague-Dawley rat at 3 mg/kg, po administered as spray dried dispersion; assay type: ADME, organism-based; design: dose 3 mg/kg, route oral; details: plasma; summary of the method: as §1
# [11] = Tmax in Sprague-Dawley rat at 3 mg/kg, po dosing in 0.5% methylcellulose; assay type: ADME, organism-based; design: dose 3 mg/kg, route oral; details: in vivo; summary of the method: as §5
# [12] = AUC in Beagle dog at 100 mg/kg, po administered as spray dried dispersion; assay type: ADME, organism-based, Canis lupus familiaris; design: dose 100 mg/kg, route oral; details: plasma; summary of the method: as §2
# [13] = Oral bioavailability in Sprague-Dawley rat at 3 mg/kg administered in 0.5% methylcellulose; assay type: ADME, organism-based; details: in vivo; summary of the method: as §5
# [14] = AUC in Beagle dog at 1 mg/kg, iv; assay type: ADME, organism-based, Canis lupus familiaris; design: dose 1 mg/kg, route intravenous; details: plasma; summary of the method: as §4
# [15] = Apparent permeability in MDCK2 cells; assay type: ADME, cell-based, Canis lupus familiaris, MDCK-II; details: dog, MDCK
# [16] = AUC in Beagle dog at 3 mg/kg, po administered as spray dried dispersion; assay type: ADME, organism-based, Canis lupus familiaris; design: dose 3 mg/kg, route oral; details: plasma
# Summary of the method: (§6)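 Male beagle dogs were dosed po at 3 mg/kg, 0.6 mL/kg, as 25% spray dried dispersion in 20 mM Tris buffer with 0.5% methylcellulose + 0.5% HPMCAS-HF, pH 7.4. Plasma concentrations are total drug. Values are the mean of two animals. F is calculated against 1 mg/kg iv dog data.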
# [17] = Cmax in Beagle dog at 3 mg/kg, po administered as spray dried dispersion; assay type: ADME, organism-based, Canis lupus familiaris; design: dose 3 mg/kg, route oral; details: in vivo; summary of the method: as §6
# [18] = Tmax in Beagle dog at 100 mg/kg, po administered as spray dried dispersion; assay type: ADME, organism-based, Canis lupus familiaris; design: dose 100 mg/kg, route oral; details: in vivo; summary of the method: as §2
# [19] = Fraction unbound in Sprague-Dawley rat plasma; assay type: ADME, cell-free
# [20] = Cmax in Sprague-Dawley rat at 3 mg/kg, po dosing of milled material in 0.5% methylcellulose; assay type: ADME, organism-based; design: dose 3 mg/kg, route oral; details: in vivo; summary of the method: as §3
# [21] = Oral bioavailability in Beagle dog at 100 mg/kg administered as spray dried dispersion; assay type: ADME, organism-based, Canis lupus familiaris; details: in vivo; summary of the method: as §2
# [22] = Oral bioavailability in Beagle dog at 3 mg/kg administered as spray dried dispersion; assay type: ADME, organism-based, Canis lupus familiaris; details: in vivo; summary of the method: as §6
# [23] = AUC in Sprague-Dawley rat at 30 mg/kg, po dosing of milled material in 0.5% methylcellulose; assay type: ADME, organism-based; design: dose 30 mg/kg, route oral; details: in vivo; summary of the method: as §3
# [24] = AUC in Sprague-Dawley rat at 3 mg/kg, po dosing of milled material in 0.5% methylcellulose; assay type: ADME, organism-based; design: dose 3 mg/kg, route oral; details: in vivo; summary of the method: as §3
# [25] = Tmax in Sprague-Dawley rat at 3 mg/kg, po administered as spray dried dispersion; assay type: ADME, organism-based; design: dose 3 mg/kg, route oral; details: in vivo; summary of the method: as §1
# [26] = Tmax in Beagle dog at 3 mg/kg, po administered as spray dried dispersion; assay type: ADME, organism-based, Canis lupus familiaris; design: dose 3 mg/kg, route oral; details: in vivo; summary of the method: as §6
smiles,measurement,setting,value
Cc1c(Oc2ccc(-n3cnnn3)cc2F)ncnc1N1C2CC3CC1CC(C2)N3C(=O)OC1(C)CC1,bioavailability,[1],> 100%
same,Vd,[2],3.7 L/kg
same,Cmax,[3],3750 ng/mL
same,Tmax,[4],4 h
same,clearance,[5],13.2 mL/min/kg
same,Cmax,[6],912 ng/mL
same,Tmax,[7],1 h
same,clearance,[8],1.74 mL/min/kg
same,AUC,[9],312 ng·h/mL
same,AUC,[10],6140 ng·h/mL
same,Tmax,[11],3 h
same,AUC,[12],151000 ng·h/mL
same,bioavailability,[13],7.6%
same,AUC,[14],4730 ng·h/mL
same,Papp,[15],3.5 ×10⁻⁶ cm/s
same,AUC,[16],8580 ng·h/mL
same,Cmax,[17],812 ng/mL
same,Tmax,[18],1.5 h
same,fraction unbound,[19],0.01
same,Cmax,[20],255 ng/mL
same,bioavailability,[21],32%
same,bioavailability,[22],60%
same,AUC,[23],12500 ng·h/mL
same,AUC,[24],3180 ng·h/mL
same,Tmax,[25],4.7 h
same,Tmax,[26],1 h
